Compound activity as filed in PubChem.
VLA-4 inh – inhibition in a human VLA-4 binding assay. P13612. VLA-4 expressing cells, ligand binding flow cytometry. inhibition, % (about 7 µM as worked out from the volumes in the protocol). hit rate 0.2% among 330,000; in the data active means inhibition above about 50%
CHT allo act – human CHT allosteric activation. CHT-expressing cells, membrane potential dye, choline EC20; active compounds read high; LV-AA mutant CHT in HEK293 cells. B-score at 10 µM. hit rate 0.49% among 310,000;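 active means initial fluorescence not abnormally high and integrated response B-score, plate-corrected, over 3 SD above library mean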
T cell modulator – T cell immune modulation candidate. 2C CD8+ T cell-vesicle binding, flow cytometry; active compounds read low. response (vesicle binding), % at 7 µM. hit rate 0.068% among 330,000. AID 2052;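 active means response, share of CD8 T cells binding vesicles, and their 90th percentile fluorescence all below set limits, cut at about 80% in these data, passing the limit was not always enough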;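 further: values below 100% mean blocked vesicle binding to the CD8+ T cells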
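Assay system – 2C mouse CD8+ T cells · Also added – QL9-loaded Drosophila micro-vesicles · Timing – Cell–vesicle co-incubation 1.5 h at 37 °C, staining 20 min on ice · Signal – flow cytometry of vesicle-bound cells · Measure – percent CD8+ FL2 mean versus row control · Controls – Peptide-free naked vesicles (low) and QL9 vesicles with 0.7% DMSO vehicle (high)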
CHT block – inhibits the human high affinity choline transporter; AID 488975; B-score at 10 µM; CHT-expressing cells, membrane potential dye, choline response; active compounds read low; Q9GZV3; hit rate 0.86% among 310,000;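 active means B-score over 3 SD under the library average, and starting fluorescence ratio not unusually high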;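 further: choline stimulus applied at its EC90 after an EC20 pre-addition; B-score computed on integrated fluorescence ratio after choline addition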
Hits are given with their value; n = inactive; x = no result shown. Hits are enriched below; roughly 1.5% of the tested compounds scored in any of these assays.

SMILES	VLA-4 inh	CHT allo act	T cell modulator	CHT block
Cn1c(N)c(C(=O)COC(=O)COc2ccccc2C#N)c(=O)n(C)c1=O	n	n	n	n
O=C(Cc1ccc(Cl)cc1)OCC(=O)N1CCCCCC1	n	x	61	x
CCCc1nnc2n1N=C(c1ccc(OC)c(OC)c1)CS2	n	n	n	-5
Cc1cc(Br)ccc1N=C1NC(=O)CS1	n	n	n	n
C=C[C@@]1(C)CC(=O)[C@]2(O)[C@@]3(C)[C@@H](O)CCC(C)(C)[C@@H]3[C@H](O)[C@H](OC(C)=O)[C@@]2(C)O1	n	n	n	-6.42
CCOc1ccccc1C(=O)N1CCN(c2cccc(Cl)c2)CC1	n	12	n	n
COc1ccc(CCNc2nc(-c3ccncc3)cs2)cc1OC	n	n	n	n
CCOc1ccc(S(=O)(=O)N2CCC(C(=O)OC(C)C(=O)NC3CCCCC3C)CC2)cc1 (centres undefined)	n	x	0.0	x
O=C(CN1C(=O)NC2(CCCC2)C1=O)NCc1ccc(Cl)cc1	n	x	n	x
CC1CCCN(C(=O)c2ccc3c(c2NCCO)C(=O)c2ccccc2C3=O)C1 (centres undefined)	n	n	n	-5.38
C=CCOc1ccc(C2NC(=S)NC(c3ccccc3)=C2C(C)=O)cc1OC (centres undefined)	n	n	27.2	n
CCCC1(c2ccccc2)NC(=O)N(CC(=O)c2[nH]c(C)c(C(=O)OCC)c2C)C1=O (centres undefined)	n	n	n	-9.8
O=C(Nc1scc(-c2ccc(Br)cc2)c1C(=O)O)c1ccccc1F	n	n	n	n
Cc1ccc(S(=O)(=O)N(CC(=O)Nc2ccc(C(N)=O)cc2)C(=O)N2CCN(C)CC2)cc1	n	n	n	n
COc1ccccc1C1=NOC(COc2ccc3c(C)cc(=O)oc3c2)C1 (centres undefined)	n	n	n	-8.47
N#Cc1ccc(NC(=O)COC(=O)CCc2nc3ccccc3c(=O)[nH]2)cc1	n	n	n	n
CCc1ccc2c(CC(=O)NNC(=O)c3ccncc3)coc2c1	n	x	n	x
O=C(c1cc2ccccc2oc1=O)N1CCN(c2ccc(N3CCOCC3)nn2)CC1	n	n	n	n
O=C(N/N=C\c1ccccc1)c1ccccc1-n1cccc1	n	n	n	n
CO[C@@]1(NC(=O)Cc2cccs2)C(=O)N2C(C(=O)O)=C(COC(N)=O)CS[C@@H]21	52.1	n	n	n
Cc1cccc2c1ncc1c(=O)n(-c3ccccc3)[nH]c12	n	n	n	n
Cc1ccc(NC(=O)CSc2nc3ccccc3c(=O)n2CCCN2CCCCC2)cc1C	n	7.28	n	n
CCC(=O)N(CCC(c1ccccc1)c1ccco1)Cc1cccs1 (centres undefined)	n	9.5	n	n
COc1ccccc1N(C(=O)c1snc(C(N)=O)c1N)C(C(=O)NC1CCCC1)c1ccc2ncccc2c1 (centres undefined)	n	n	n	n
O=C(COC(=O)c1ccccc1NC(=O)c1ccccc1)c1ccc([N+](=O)[O-])cc1	n	6.4	n	n
SMILES	VLA-4 inh	CHT allo act	T cell modulator	CHT block
Cc1ccc(-c2nc3ncccc3o2)cc1NC(=O)c1cccnc1	n	n	n	n
CN(C)c1ccc(N=Cc2nc(-c3ccccc3)oc2OC(=O)c2ccccc2)cc1	n	n	5.7	n
Cc1ncc([N+](=O)[O-])n1Cc1cccc(F)c1	n	n	72.2	n
CCCCN(CC)CCCNC(=S)Nc1ccc2nc(N3CCN(CC)CC3)cc(C)c2c1	n	n	n	-11.1
O=C(CSc1n[nH]c(-c2ccncc2)n1)Nc1ccc(Cl)c(C(=O)O)c1	n	n	n	n
C=CCNC(=O)C(=O)N/N=C/c1ccco1	n	n	n	n
COc1cc(CNc2ccc(N3CCCC3)cc2)ccc1OCc1ccccc1	n	n	n	n
[N-]=[N+]=NC[C@H](Cc1ccccc1)N1CC[C@@H](O)CCC1=O	n	n	n	n
O=C(Nc1scc(-c2ccccc2)c1C(=O)O)c1ccc(F)cc1	n	n	n	n
O=C1c2ccccc2-c2nc3ccccc3nc21	n	n	n	n
CS(=O)(=O)N1CCN(c2ccc([N+](=O)[O-])c(NCc3cccnc3)c2)CC1	n	n	n	n
CN(C1=C(N2CCCCC2)C(=O)c2ccccc2C1=O)c1ccccc1	n	n	n	-5.76
CCOC(=O)c1c(CN2CCCCC2)n(C)c2cc(Br)c(O)cc12	n	n	n	n
CCCN(CCC)CCCNC(=S)Nc1ccc2nc(N3CCCC3)cc(C)c2c1	n	n	n	-9.51
Cc1ccsc1C(=O)OCC(=O)NC1CCCC1	n	x	n	x
O=C(CN1C(=O)S/C(=C\c2ccccc2Cl)C1=O)NCCCn1ccnc1	n	n	n	n
O=c1cc(-c2ccccc2Cl)oc2c(NS(=O)(=O)c3cc(Cl)cc(Cl)c3O)ccc(O)c12	n	n	n	-9.8
CC(=O)N1CCOc2ccc(S(=O)(=O)N3CCC(C(=O)NCc4ccc(F)cc4)CC3)cc21	n	n	n	n
CCOC(=O)c1c(O)c2cc(Cl)ccc2n(CC)c1=O	n	n	58	n
CC(C)S(=O)(=O)C1=NSC2=NC(=O)/C(=C\c3ccc(OC(=O)c4ccco4)cc3)C(=N)N21	n	n	n	-8.2
O=[N+]([O-])c1cccc(S(=O)(=O)N2CCCCC2c2cccnc2)c1 (centres undefined)	n	n	n	n
CC(C)CN(Cc1cc(=O)oc2cc3c(cc12)CCCC3)CC(C)C	n	n	76.5	n
Cc1ccc(N(C)S(=O)(=O)c2ccc(-c3cnc(C4CC4)o3)cc2)cc1	n	6.43	n	n
COc1ccc(S(=O)(=O)Nc2ccc(OCC(=O)O)cc2)c2ccccc12	n	n	n	n
Cc1ccc(NS(=O)(=O)c2ccc(-c3cnc(C4CC4)o3)cc2)cc1	n	n	n	n
SMILES	VLA-4 inh	CHT allo act	T cell modulator	CHT block
Cc1cnc(C(=O)OCc2nc3ccsc3c(=O)[nH]2)cn1	n	x	n	x
COCCSc1nc2sc3c(c2c(=O)n1-c1ccccc1)CCN(C)C3	n	7.5	n	n
O=C(COC(=O)c1ccc(S(=O)(=O)C(F)F)cc1)Nc1cccnc1Cl	n	n	n	n
Cc1ccc2[nH]cc(CCNC(=O)/C=C/c3ccco3)c2c1	n	n	78	n
CCC(O)CNc1nc(SC)nc2sc3c(c12)CCN(C)C3 (centres undefined)	n	7.1	n	n
COc1ccccc1CNC(=O)CCNS(=O)(=O)c1cccc2nonc12	n	n	n	n
O=C(O)c1ccccc1NS(=O)(=O)c1ccc2c3c(cccc13)C(=O)N2	n	n	n	n
Clc1c2c(nc3ccccc13)CCC2	n	n	n	n
Cc1ccc(S(=O)(=O)N(C)C)cc1NC(=O)COC(=O)Cc1ccsc1	n	n	n	n
